High-throughput results as filed in PubChem.
Hits are enriched below; roughly 3.7% of the tested compounds scored in any of these assays.
HCV core dimer: blocks dimerization of HCV core protein. TR-FRET GST/Flag-core106 dimerization, 1536-well. inhibition, % at 5 µM. 300,000 compounds, 0.33% hits. AID 1899;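 active = inhibition above the mean of all tested compounds plus 3 SD, set per screening campaign, cut at about 45% in these data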
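test system = GST/Flag-tagged HCV core106 proteins | probe or stimulus = Eu donor and XL665 acceptor anti-tag antibodies | times = compound-protein-antibody incubation 4 h at 22.5 °C | signal = TR-FRET, excitation 340 nm, emission 617 and 671 nm | measure = percent inhibition of core106 dimerization signal | controls = wells lacking GST-core106 and wells with excess unlabelled core106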
rCAG RNA binder: r(CAG) repeat RNA binding | TO-PRO-1 dye displacement fluorescence | inhibition, % at 3 µM | 370,000 compounds, 1.3% hits;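 active = inhibition above the plate cutoff, the mean of all test compounds on that plate plus 3 SD, cut at about 35% in these data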;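 also: 0% = DMSO alone and 100% = 100 µM mitoxantrone as full dye displacement; higher means more dye released from RNA so lower well fluorescence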
TAAR1 antag: antagonists of human TAAR1; AID 624466; inhibition, % at 3 µM; CHO RD-HGA16 TAAR1, Fluo-8 calcium fluorescence, antagonist; Q96RJ0; 360,000 compounds, 1.5% hits;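 active = inhibition above a per-plate cutoff, the mean inhibition of test compounds on that plate plus 3 SD, cut at about 49% in these data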;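 also: 0% = DMSO plus EC80 beta-PEA response and 100% = DMSO alone without agonist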
Target sequence (Q96RJ0 whole entry, looked up): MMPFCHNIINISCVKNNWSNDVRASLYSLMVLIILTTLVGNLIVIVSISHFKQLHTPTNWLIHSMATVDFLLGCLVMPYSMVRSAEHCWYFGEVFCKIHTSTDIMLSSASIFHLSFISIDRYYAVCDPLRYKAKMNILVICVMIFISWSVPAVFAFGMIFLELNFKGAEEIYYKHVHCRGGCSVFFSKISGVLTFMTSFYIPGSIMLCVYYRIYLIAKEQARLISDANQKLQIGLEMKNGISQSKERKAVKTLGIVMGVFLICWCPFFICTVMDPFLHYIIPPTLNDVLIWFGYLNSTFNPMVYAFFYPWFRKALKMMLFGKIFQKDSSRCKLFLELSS
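Test system: CHO RD-HGA16 cells bearing hTAAR1 | Reagent: β-PEA, EC80 | Compound dosing: 3 µM, single point | Schedule: Dye loading 75 min at 37 °C, then 30 min room temperature | Signal: Calcium fluorescence with Fluo-8 | Evaluation: Percent inhibition of PEA-evoked calcium signal, max/basal emission ratio | Control set: DMSO-only wells and EC80 β-PEA-stimulated wells | Repeats: Singlicate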
TAAR1 ag: agonists of human TAAR1. 360,000 compounds, 0.99% hits. Q96RJ0. CHO RD-HGA16 TAAR1, Fluo-8 calcium fluorescence; vehicle wells 0%, saturating PEA agonist 100%. AID 624467. activation, % at 3 µM;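 active = activation above the mean activation of all test compounds in the run plus 3 SD, cut at about 38% in these data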
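Assay system: CHO-derived RD-HGA16 cells with stable Gα16 and human TAAR1; timing: 17-24 h seeding, 75 min 37 °C dye, 30 min RT; read-out: % activation from peak over basal fluorescence ratio, DMSO-to-PEA scaled; measured by: kinetic Fluo-8 calcium fluorescence; benchmarks: low control DMSO, high control PEA (EC100); doses: 3 µM single concentration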
rCAG bind conf: r(CAG) RNA repeat binding, confirmation; AID 652065; shares compounds with rCAG RNA binder; inhibition, % at 3 µM; TO-PRO-1 dye displacement fluorescence; 4,300 compounds, 70% hits;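 active = inhibition above a per-plate cutoff, the mean inhibition of sample wells plus 3 SD, cut at about 35% in these data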;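 also: loss of TO-PRO-1 fluorescence as compound displaces dye from 1x1 AA loop RNA; 0% = DMSO only wells and 100% = 100 µM mitoxantrone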
dCAG dye counter: counter-screen for rCAG RNA binders: DNA CAG dye complex inhibitors. d(CAG) DNA oligo TO-PRO-1 dye displacement, fluorescence. shares compounds with rCAG RNA binder. AID 652068. 4,300 compounds, 94% hits. inhibition, % at 3 µM;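 active = inhibition above its plate's cutoff, the mean test-well inhibition plus 3 SD, cut at about 4.8% in these data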;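 also: 0% = DNA dye mix with DMSO and 100% = 100 µM mitoxantrone; hits displace the dye from DNA and so lower well fluorescence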
Numbers without * were called inactive; . = no result given.

SMILES	HCV core dimer	rCAG RNA binder	TAAR1 antag	TAAR1 ag	rCAG bind conf	dCAG dye counter
CC(C)(C)c1ccc(S(=O)(=O)NC(=O)C2(C)CCN2C(=O)C2CCCCC2)cc1 (stereo not drawn)	.	21	-4	4	.	.
CC(C)(C)c1ccc(CC(=O)N2CCC2(C)C(=O)NS(=O)(=O)c2cccc(Cl)c2)cc1 (stereo not drawn)	.	55*	-12	8	49*	16*
CCCC[C@H]1C2CC(OC(=O)Nc3ccc(C(F)(F)F)cc3)C(C2)[C@H]2CCCCN21 (stereo partly drawn)	.	2	.	.	.	.
O=C(CSC1CCc2ccccc21)NNC(=O)Nc1ccc(Cl)cc1 (stereo not drawn)	.	7	0	7	.	.
COc1ccc([C@@H]2CC=C(C(=O)O)[C@H](c3ccc(F)cc3)N2S(=O)(=O)c2ccc(C)cc2)cc1OC	10	26	0	8	.	.
CC(C)(C)c1ccc(CC(=O)N2CCC2(C)C(=O)NS(=O)(=O)c2cccc(C#N)c2)cc1 (stereo not drawn)	.	30	3	1	.	.
CCCCCCCCN1C(=O)[C@@H](CC(=O)NCCCN2CCCC2=O)C[C@@]2(C(=O)OC)C1=C[C@H](C1CCCC1)O[C@@H]2C	.	4	-46	3	.	.
Cc1cc(C)cc(CC(=O)N2CCC2(C)C(=O)NS(=O)(=O)c2ccc(C(C)(C)C)cc2)c1 (stereo not drawn)	.	58*	-23	13	50*	15*
COc1cccc([C@@H]2CC=C(C(=O)O)[C@H](c3cccc(Cl)c3)N2S(=O)(=O)c2ccc(C)cc2)c1	32	62*	13	2	63*	26*
CC(C)(C)c1ccc(S(=O)(=O)NC(=O)C2(C)CCN2C(=O)CC2CCCCC2)cc1 (stereo not drawn)	.	44*	-31	6	31	5.3*
Cc1ccc(S(=O)(=O)N2[C@@H](c3ccccc3)C(C(=O)O)=CC[C@H]2c2cccc(C)c2)cc1	18	14	14	4	.	.
CC(C)(C)c1ccc(S(=O)(=O)NC(=O)C2(C)CCN2C(=O)Cc2cc(F)ccc2F)cc1 (stereo not drawn)	.	38*	-29	12	30	5.6*
CNS(=O)(=O)/C=C/c1ccccc1CCNC(=O)OC(C)(C)C	.	2	.	.	.	.
COc1cccc([C@@H]2CC=C(C(=O)O)[C@H](c3ccc(F)cc3)N2S(=O)(=O)c2ccc(C)cc2)c1	9	45*	8	11	37*	9.3*
CCN(C(=O)C1CCCN1S(=O)(=O)c1cccnc1)c1ccccc1 (stereo not drawn)	.	1	.	.	.	.
CC1(C(=O)NS(=O)(=O)c2ccc(Cl)cc2)CCN1C(=O)Cc1ccc(-c2ccccc2)cc1 (stereo not drawn)	.	66*	-14	4	64*	23*
CCOC(=O)[C@@]12CN(C(=O)OC(C)(C)C)CC=C1N(Cc1ccc(OC)cc1)C(=O)[C@H]2CC(=O)N1CCCC1	.	2	.	.	.	.
COc1ccc([C@@H]2CC=C(C(=O)O)[C@H](c3ccc(Br)cc3)N2S(=O)(=O)c2ccc(C)cc2)cc1OC	.	47*	-8	1	43*	14*
CCCCNC(=O)C[C@@H]1C(=O)N2CCCC3=C2[C@@]1(C(=O)OC)CCCC3	.	2	.	.	.	.
Cc1ccc(S(=O)(=O)N2[C@@H](c3cccc(Cl)c3)C(C(=O)OC(C)(C)C)=CC[C@H]2c2cccc(Cl)c2)cc1	.	1	-4	0	.	.
COc1cccc([C@@H]2CC=C(C(=O)O)[C@H](c3ccccc3)N2S(=O)(=O)c2ccc(C)cc2)c1	18	43*	8	10	37*	8.9*
COC(=O)[C@]12C[C@H](CC(=O)N3CCC(c4ccccc4)CC3)C(=O)N(Cc3ccccc3)C1=C[C@H](C(C)(C)C)O[C@@H]2C	.	11	-24	0	.	.
CC(C)(C)c1ccc(S(=O)(=O)NC(=O)C2(C)CCN2C(=O)Cc2ccc(-c3ccccc3)cc2)cc1 (stereo not drawn)	.	72*	-9	7	86*	49*
CCOC(=O)[C@@]12CCCC=C1N(CCc1ccc(Cl)cc1)C(=O)[C@H]2CC(=O)NCc1ccc(C)o1	.	8	.	.	.	.
